Source: ChEMBL document CHEMBL4387746, “Chemical conversion of nicotinamide into type I positive allosteric modulator of α7 nAChRs” (Bioorg Med Chem Lett, 2019)
pEC50: −log10 of the molar value. Activity calls are given as the source filed them. The rule behind the calls is not given here.

What was measured:
Assay type in all cases: cell-based
[1] = target: T1, Neuronal acetylcholine receptor subunit alpha-7 (Homo sapiens, UniProt P36544); assay: Agonist activity at human alpha7 nAChR expressed in Xenopus laevis oocytes assessed as increase in channel current at -90 mV holding potential by two-electrode voltage clamp method
T1 sequence (P36544 whole entry): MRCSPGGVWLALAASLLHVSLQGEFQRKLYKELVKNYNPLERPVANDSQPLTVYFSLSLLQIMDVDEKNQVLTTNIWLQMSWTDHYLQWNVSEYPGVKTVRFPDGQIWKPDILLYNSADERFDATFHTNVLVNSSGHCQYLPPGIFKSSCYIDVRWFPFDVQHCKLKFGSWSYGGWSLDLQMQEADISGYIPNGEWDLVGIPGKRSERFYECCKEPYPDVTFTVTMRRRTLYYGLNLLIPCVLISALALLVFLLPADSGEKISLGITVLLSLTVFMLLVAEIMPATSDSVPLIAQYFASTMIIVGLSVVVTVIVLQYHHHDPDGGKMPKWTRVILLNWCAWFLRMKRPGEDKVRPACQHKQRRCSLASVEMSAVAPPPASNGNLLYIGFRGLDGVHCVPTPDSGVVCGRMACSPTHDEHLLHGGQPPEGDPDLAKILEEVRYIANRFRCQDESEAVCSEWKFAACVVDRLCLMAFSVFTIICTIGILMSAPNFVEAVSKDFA

[2] = target: T1, Neuronal acetylcholine receptor subunit alpha-7; assay: (§1) Positive allosteric modulation activity at human alpha7 nAChR expressed in Xenopus laevis oocytes assessed as increase in acetylcholine-induced channel current at 10 uM at -90 mV holding potential preincubated for 2 mins followed by co-application with acetylcholine for 10 secs by two-electrode voltage clamp method relative to control
How it was run: (§2)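 Human α7 nAChR expressed in Xenopus laevis oocytes and recorded by two-electrode voltage clamp. Each compound was tested at 10 μM with 100 μM ACh. Data come from 2–5 individual oocytes.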

[3] = target: T1, Neuronal acetylcholine receptor subunit alpha-7; assay: Positive allosteric modulation activity at alpha7 nAChR (unknown origin) expressed in Xenopus laevis oocytes assessed as increase in acetylcholine-induced channel current at 10 uM at -90 mV holding potential by two-electrode voltage clamp method relative control; how it was run: as §2
[4] = target: T1, Neuronal acetylcholine receptor subunit alpha-7; assay: as §1, with “current” for “current at 10 uM”, “method” for “method relative to control”
How it was run: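 Human α7 nAChR was recorded in Xenopus oocytes by two-electrode voltage clamp, with 100 μM ACh as agonist. EC50 is the compound concentration giving half of the maximum activation effect. Data come from 2–5 individual oocytes.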

[5] = target: T2, 5-hydroxytryptamine receptor 3A (Homo sapiens) (UniProt P46098); assay: as §1, with “5-HT3A receptor” for “alpha7 nAChR”
T2 sequence (whole entry): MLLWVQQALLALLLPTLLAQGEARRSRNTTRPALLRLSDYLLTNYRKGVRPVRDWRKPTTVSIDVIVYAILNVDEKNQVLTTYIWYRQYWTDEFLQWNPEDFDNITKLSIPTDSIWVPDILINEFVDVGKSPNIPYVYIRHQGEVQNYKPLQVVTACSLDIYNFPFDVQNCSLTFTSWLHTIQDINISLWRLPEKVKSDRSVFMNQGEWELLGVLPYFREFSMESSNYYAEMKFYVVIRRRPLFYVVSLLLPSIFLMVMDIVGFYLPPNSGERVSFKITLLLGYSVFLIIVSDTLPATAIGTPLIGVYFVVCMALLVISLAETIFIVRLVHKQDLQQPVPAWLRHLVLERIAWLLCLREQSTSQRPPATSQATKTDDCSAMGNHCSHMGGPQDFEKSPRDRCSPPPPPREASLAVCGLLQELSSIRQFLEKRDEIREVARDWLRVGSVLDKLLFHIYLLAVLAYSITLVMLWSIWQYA

[6] = target: Neuronal acetylcholine receptor; alpha3/beta4 (Rattus norvegicus) (UniProt P04757+P12392); assay: as §1, with “rat alpha3beta4” for “human alpha7”
[7] = target: Neuronal acetylcholine receptor; alpha4/beta2 (Rattus norvegicus) (UniProt P09483+P12390); assay: as §1, with “rat alpha4beta2” for “human alpha7”
[8] = target: T1, Neuronal acetylcholine receptor subunit alpha-7; assay: as §1, with “current by measuring maximum efficacy of acetylcholine” for “current”
How it was run: (§3)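 ACh concentration-response on α7-expressing Xenopus oocytes, run without compound or after 2 min preincubation with 10 μM compound. Peak currents were normalised to the current evoked by 100 μM ACh alone. Curves were fitted for Emax, ACh EC50 and Hill coefficient, n = 4 per point.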

[9] = target: T1, Neuronal acetylcholine receptor subunit alpha-7; assay: as §1, with “at 0.1 uM to 30” for “at 10”
How it was run: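 A control current to 100 μM ACh alone was recorded first. Oocytes expressing α7 nAChR were then preincubated 2 min with compound at 0.1–30 μM, followed by co-application with 100 μM ACh for 10 s. Peak currents were normalised to the 100 μM ACh-alone amplitude. Data were fitted for EC50, Emax and Hill coefficient, n = 4 per point.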

[10] = target: T1, Neuronal acetylcholine receptor subunit alpha-7; assay: as §1, with “current by measuring maximum efficacy of acetylcholine” for “current”, “(reference value: 339%)” for “relative to control”; how it was run: as §3
[11] = target: T1, Neuronal acetylcholine receptor subunit alpha-7; assay: Induction of desensitization of human alpha7 nAChR expressed in Xenopus laevis oocytes assessed as acetylcholine-induced channel desensitization time constant at 10 uM at -90 mV holding potential by two-electrode voltage clamp method (reference value: 6.37 +/- 2.56)

| SMILES | Activity [1] | Emax [2] | also measured |
| --- | --- | --- | --- |
| Cc1cccc(Cl)c1NC(=O)c1cc(-c2ccc(O)cc2)cnc1N | inactive | 257% |  |
| Cc1ccc(-c2cnc(N)c(C(=O)Nc3c(C)cccc3Cl)c2)c(F)c1 | inactive | 372% |  |
| Cc1cccc(Cl)c1NC(=O)c1cc(-c2ccc(F)cc2Cl)cnc1N | inactive | 186% |  |
| Cc1cccc(Cl)c1-n1cnc2ccc(-c3ccc(F)cc3)cc2c1=O |  |  | Emax [3]: 76% |
| Cc1cccc(Cl)c1NC(=O)c1cc(-c2ccc(C(F)(F)F)cc2)cnc1N | inactive | 164% |  |
| CC(=O)Nc1ccc(-c2cnc(N)c(C(=O)Nc3c(C)cccc3Cl)c2)cc1 | inactive | 109% |  |
| Cc1cccc(Cl)c1NC(=O)c1cc(-c2ccoc2)cnc1N | inactive | 111% |  |
| COc1ccc(-c2ccc3ncn(-c4c(C)cccc4Cl)c(=O)c3c2)cc1 |  |  | Emax [3]: 65% |
| Cc1ccc(-c2cnc(N)c(C(=O)Nc3c(C)cccc3Cl)c2)cc1 | inactive | 539% | pEC50 [4]: 5.50 |
| Cc1cccc(Cl)c1NC(=O)c1cc(-c2ccsc2)cnc1N | inactive | 153% |  |
| Cc1cccc(Cl)c1NC(=O)c1cc(-c2ccc(F)cc2)ccc1N | inactive | 136% |  |
| Cc1cccc(Cl)c1NC(=O)c1cc(-c2ccc(OC(F)(F)F)cc2)cnc1N | inactive | 153% |  |
| CCc1ccc(-c2cnc(N)c(C(=O)Nc3c(C)cccc3Cl)c2)cc1 | inactive | 455% | pEC50 [4]: 5.87 |
| Cc1cccc(Cl)c1NC(=O)c1cc(-c2ccc(Cl)c(F)c2)cnc1N | inactive | 229% |  |
| Cc1cccc(Cl)c1NC(=O)c1cc(-c2ccc(F)c(Cl)c2)cnc1N | inactive | 495% | pEC50 [4]: 5.26 |
| Cc1cccc(Cl)c1NC(=O)c1cc(-c2ccc(F)cc2)cnc1N | inactive | 604% | pEC50 [4]: 5.34 |
| Cc1cccc(Cl)c1NC(=O)c1cc(-c2ccccc2)cnc1N | inactive | 273% |  |
| COc1ccc(-c2cnc(N)c(C(=O)Nc3c(C)cccc3Cl)c2)cc1 | inactive | 531% | pEC50 [4]: 5.07 |

| SMILES | Activity [1] | Emax [2] | also measured |
| --- | --- | --- | --- |
| Cc1cc(-c2cnc(N)c(C(=O)Nc3c(C)cccc3Cl)c2)ccc1F | inactive | 1470% | Emax [5]: 94%; Emax [6]: 78%; Emax [7]: 72%; pEC50 [4]: 5.48; fold change (FC) [8]: 7; Activity [9]: Dose-dependent effect; Emax [10]: 2170%; K [11]: 3.49 |
| Cc1cc(-c2cnc(N)c(C(=O)Nc3ccccc3)c2)ccc1F | inactive | 94% |  |
| Cc1ccc(Nc2nc3ncn(-c4c(C)cccc4Cl)c(=O)c3s2)cc1 |  |  | Emax [3]: 1620% |
| Cc1ccc(-c2cncc(C(=O)Nc3c(C)cccc3Cl)c2)cc1 | inactive | 603% | pEC50 [4]: 5.71 |
| Cc1cc(-c2cnc(N)c(C(=O)Nc3ccccc3C)c2)ccc1F | inactive | 156% |  |
| Cc1cccc(Cl)c1NC(=O)c1cc(-c2ccc([N+](=O)[O-])cc2)cnc1N | inactive | 135% |  |
| Cc1cccc(Cl)c1NC(=O)c1cc(-c2cccc(F)c2)cnc1N | inactive | 86% |  |
| Cc1cccc(Cl)c1NC(=O)c1cncc(-c2ccc(Cl)cc2)c1 | inactive | 150% |  |
| Cc1cccc(Cl)c1NC(=O)c1cc(-c2ccccc2F)cnc1N | inactive | 119% |  |
| COc1cccc(-c2cnc(N)c(C(=O)Nc3c(C)cccc3Cl)c2)c1 | inactive | 212% |  |
| Cc1cccc(Cl)c1NC(=O)c1cc(-c2ccc(Cl)cc2)cnc1N | inactive | 278% |  |
| COc1ccccc1-c1cnc(N)c(C(=O)Nc2c(C)cccc2Cl)c1 | inactive | 1010% | pEC50 [4]: 5.36 |
| Cc1cccc(Cl)c1NC(=O)c1cc(-c2cccnc2)cnc1N | inactive | 138% |  |
| CSc1ccc(-c2cnc(N)c(C(=O)Nc3c(C)cccc3Cl)c2)cc1 | inactive | 774% | pEC50 [4]: 5.30 |
| Cc1cccc(Cl)c1NC(=O)c1cncc(-c2ccc(F)cc2)c1 | inactive | 248% |  |
| Cc1cccc(Cl)c1-n1cnc2nc(SCc3ccccc3)sc2c1=O |  |  | Emax [3]: 1630% |
| Cc1cc(F)ccc1-c1cnc(N)c(C(=O)Nc2c(C)cccc2Cl)c1 | inactive | 225% |  |
| Cc1ccc(-c2cnc(N)c(C(=O)Nc3c(C)cccc3Cl)c2)cc1F | inactive | 609% | pEC50 [4]: 5.48 |
